pIC50: −log10 of the molar value. Active and inactive are the calls of the source. The rule behind the calls is not given here.
Columns and labels:
MDA-MB-231 [1] = test: Induction of apoptosis in human MDA-MB-231 cells assessed as late apoptotic cells at 1 uM after 24 hrs by Annexin V-FITC/PI dual staining based flow cytometry (reference value: 6.2%); type: functional
MDA-MB-231 [2] = test: Disruption of mitochondrial membrane potential in human MDA-MB-231 cells at 0.5 to 2 uM after 48 hrs by Rhodamine-123 staining based spectrofluorometry; type: functional
Outline: (§1)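 Cells were seeded at 5×10^5 cells/mL overnight and treated with 0.5, 1 and 2 µM compound; the methods say 24 h and the results text says 48 h. Trypsinised cells were washed and stained with rhodamine-123 (2 µM in PBS) for 30 min at room temperature in the dark, washed and read by spectrofluorometer. Data are mean ± SD of three independent experiments.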

MDA-MB-231 [3] = test: Cell cycle arrest in human MDA-MB-231 cells assessed as accumulation at G0/G1 phase at 2 uM after 24 to 48 hrs by propidium iodide staining based flow cytometry (reference value: 74.4%); type: functional
Outline: (§2)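 Cells were seeded at 1×10^6 per well and treated 24 h later with 0.5, 1 or 2 µM compound; DMSO-treated cells served as control. Methods give harvest at 48 h (floating plus trypsinised cells); the figure legend says 24 h. Cells were fixed in 70% ethanol for 30 min at 4 °C and stained with PI, Triton X-100 and RNase A for 15 min in the dark. 10000 events were counted by flow cytometry.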

A549 [4] = test: Cell cycle arrest in human A549 cells assessed as accumulation at S phase at 0.5 uM after 24 to 48 hrs by propidium iodide staining based flow cytometry (reference value: 18.3%); type: functional; outline: as §2
MDA-MB-231 [5] = test: Induction of apoptosis in human MDA-MB-231 cells assessed as viable cells at 0.5 uM after 24 hrs by Annexin V-FITC/PI dual staining based flow cytometry (reference value: 91%); type: functional; details: MDA-MB-231, 24 h, read-out: Activity
MDA-MB-231 [6] = test: Cell cycle arrest in human MDA-MB-231 cells assessed as accumulation at G2/M phase at 0.5 uM after 24 to 48 hrs by propidium iodide staining based flow cytometry (reference value: 20.2%); type: functional; outline: as §2
A549 [7] = test: Disruption of mitochondrial membrane potential in human A549 cells after 48 hrs by Rhodamine-123 staining based spectrofluorometry; type: functional, cell-based; outline: as §1
MDA-MB-231 (human) [8] = test: Induction of apoptosis in human MDA-MB-231 cells assessed as early apoptotic cells at 2 uM after 24 hrs by Annexin V-FITC/PI dual staining based flow cytometry (reference value: 5.3%)
MCF7 = test: Cytotoxicity against human MCF7 cells assessed as growth inhibition after 72 hrs by MTT assay; type: functional, cell-based; details: MCF7, 72 h
Outline: (§3)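 Cells in RPMI 1640 (PC-3, A549, MDA-MB-231) or DMEM (U87MG, MCF-7) with 10% FBS, passages 4-10, were seeded at 3000-5000 per well and left 24 h. Compounds in DMSO/medium were added for 72 h; DMSO served as control. MTT (5 mg/mL) was added for 4 h and formazan dissolved in DMSO. Absorbance was read at 570 nm minus 630 nm. % inhibition was taken versus DMSO, with IC50 by probit; mean ± SD of three experiments in triplicate.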

A549 [9] = test: Cell cycle arrest in human A549 cells assessed as accumulation at G0/G1 phase at 0.5 uM after 24 to 48 hrs by propidium iodide staining based flow cytometry (reference value: 49.1%); type: functional; outline: as §2
A549 [10] = test: Induction of apoptosis in human A549 cells assessed as viable cells at 0.5 uM after 24 hrs by Annexin V-FITC/PI dual staining based flow cytometry (reference value: 85%); type: functional; details: A549, 24 h, read-out: Activity
A549 [11] = test: Cytotoxicity against human A549 cells assessed as inhibition of colony formation after 24 hrs by methylene blue staining-based assay; type: functional, cell-based
Outline: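 Clonogenic assay. Cells were plated at 500 per well and allowed to adhere 24 h. Compound was added at 0.1, 1 and 10 µM for 24 h, then medium was replaced and cells grown a further 14 days. Colonies were fixed with 4% paraformaldehyde, stained with 0.5% methylene blue in PBS for 30 min, rinsed and photographed.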

A549 (human) = test: Induction of apoptosis in human A549 cells assessed as late apoptotic cells at 2 uM after 24 hrs by Annexin V-FITC/PI dual staining based flow cytometry (reference value: 6.2%)
A549 [12] = test: Cell cycle arrest in human A549 cells assessed as accumulation at S phase at 1 uM after 24 to 48 hrs by propidium iodide staining based flow cytometry (reference value: 18.3%); type: functional; outline: as §2
A549 [13] = test: Induction of apoptosis in human A549 cells assessed as condensation of nuclei at 0.5 to 2 uM after 48 hrs by Hoechst […] staining based fluorescence microscopy; type: functional, cell-based
Outline: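 Cells at 25×10^4 per well were allowed to adhere 24 h, then treated with 0.5, 1 and 2 µM compound for 48 h at 37 °C. After a PBS wash they were stained with Hoechst […] (5 µg/mL) for 30 min at room temperature and washed twice. Nuclear morphology was viewed by fluorescence microscopy (ex 350/em 460 nm).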

[14] = Cytotoxicity against human PC3 cells assessed as growth inhibition after 72 hrs by MTT assay; type: functional, cell-based; details: PC-3, 72 h; outline: as §3
MDA-MB-231 [15] = test: Cell cycle arrest in human MDA-MB-231 cells assessed as accumulation at G2/M phase after 24 to 48 hrs by propidium iodide staining based flow cytometry; type: functional; outline: as §2
A549 [16] = test: Induction of apoptosis in human A549 cells assessed as viable cells at 1 uM after 24 hrs by Annexin V-FITC/PI dual staining based flow cytometry (reference value: 85%); type: functional; details: A549, 24 h, read-out: Activity
MDA-MB-231 [17] = test: Induction of apoptosis in human MDA-MB-231 cells assessed as viable cells at 2 uM after 24 hrs by Annexin V-FITC/PI dual staining based flow cytometry (reference value: 91%); type: functional; details: MDA-MB-231, 24 h, read-out: Activity
MDA-MB-231 (human) [18] = test: Induction of apoptosis in human MDA-MB-231 cells assessed as late apoptotic cells at 2 uM after 24 hrs by Annexin V-FITC/PI dual staining based flow cytometry (reference value: 4.5%)
A549 [19] = test: Induction of reactive oxygen species generation in human A549 cells at 0.5 to 2 uM after 48 hrs by carboxy-DCFDA staining based spectrofluorometry relative to control; type: functional
A549 [20] = test: Induction of apoptosis in human A549 cells assessed as necrotic cells at 2 uM after 24 hrs by Annexin V-FITC/PI dual staining based flow cytometry (reference value: 5.2%); type: functional
A549 [21] = test: Cell cycle arrest in human A549 cells assessed as accumulation at G2/M phase at 2 uM after 24 to 48 hrs by propidium iodide staining based flow cytometry (reference value: 22.3 to 31%); type: functional; outline: as §2
A549 [22] = test: Cell cycle arrest in human A549 cells assessed as accumulation at G0/G1 phase at 2 uM after 24 to 48 hrs by propidium iodide staining based flow cytometry (reference value: 49.1%); type: functional; outline: as §2
MDA-MB-231 [23] = test: Cell cycle arrest in human MDA-MB-231 cells assessed as accumulation at S phase at 0.5 uM after 24 to 48 hrs by propidium iodide staining based flow cytometry (reference value: 4.6%); type: functional; outline: as §2

Question: Which Activity (MDA-MB-231 [1]) does the source give for O=C1c2ccccc2Nc2ccccc2N1Cc1cn(Cc2ccccc2)nn1 here?
Answer: The Activity was 11.5%.

Question: What about the Activity (MDA-MB-231 [2]) of the same molecule?
Answer: The Activity was 20%.

Question: And the Activity (MDA-MB-231 [3])?
Answer: The Activity was 33.3%.

Question: And the Activity (A549 [4])?
Answer: The Activity was 19.5%.

Question: What about the viability at 0.5 µM (MDA-MB-231 [5]) of the same molecule?
Answer: The viability at 0.5 µM was 70%.

Question: What about the Activity (MDA-MB-231 [6]) of the same molecule?
Answer: The Activity was 22.3%.

Question: What about the Activity (A549 [7]) of the same molecule?
Answer: Its Activity is “Dose-dependent effect”.

Question: What about the Activity (MDA-MB-231 (human) [8]) of the same molecule?
Answer: Its Activity is 15.4%.

Question: What about the pIC50 (MCF7) of the same molecule?
Answer: Its pIC50 is 5.14.

Question: What about the Activity (A549 [9]) of the same molecule?
Answer: The Activity was 42.8%.

Question: And the viability at 0.5 µM (A549 [10])?
Answer: The viability at 0.5 µM was 75%.

Question: And the inhibition (A549 [11])?
Answer: Its inhibition is “Dose-dependent effect”.

Question: What about the Activity (A549 (human)) of the same molecule?
Answer: The Activity was 15.6%.

Question: What about the Activity (A549 [12]) of the same molecule?
Answer: The Activity was 15.3%.

Question: And the Activity (A549 [13])?
Answer: The Activity was “Active”.

Question: What about the pIC50 [14] of the same molecule?
Answer: Its pIC50 is 5.38.

Question: And the Activity (MDA-MB-231 [15])?
Answer: The Activity was “Dose-dependent effect”.

Question: And the viability at 1 µM (A549 [16])?
Answer: The viability at 1 µM was 72%.

Question: What about the viability at 2 µM (MDA-MB-231 [17]) of the same molecule?
Answer: The viability at 2 µM was 62%.

Question: And the Activity (MDA-MB-231 (human) [18])?
Answer: The Activity was 17%.

Question: What about the “fold change (FC)” value (A549 [19]) of the same molecule?
Answer: The value was 1.8.

Question: And the Activity (A549 [20])?
Answer: Its Activity is 3.8%.

Question: And the Activity (A549 [21])?
Answer: Its Activity is 51.3%.

Question: And the Activity (A549 [22])?
Answer: The Activity was 34.7%.

Question: What about the Activity (MDA-MB-231 [23]) of the same molecule?
Answer: The Activity was 1.2%.
